ChEMBL document CHEMBL3872252, “New bithiazolyl hydrazones: Novel synthesis, characterization and antitubercular evaluation” (Bioorg Med Chem Lett, 2017)
In brackets after ≈: the same amount, converted by molar mass.

Legend:
Pseudomonas aeruginosa [1] = assay: Growth inhibition of Pseudomonas aeruginosa at 10 ug/ml; type: functional; settings: read-out: GI
Staphylococcus aureus [2] = assay: Growth inhibition of Staphylococcus aureus at 3 ug/ml; type: functional; settings: read-out: GI
In short: (§1)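 Screened against Gram-negative E. coli and P. aeruginosa and Gram-positive S. aureus and B. subtilis. Compound was tested at 3 µg/ml, and the read-out is percent growth inhibition.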

[3] = Selectivity index, ratio of GI50 for human THP1 cells to MIC90 for Mycobacterium tuberculosis H37Ra ATCC 25177 active stage; type: toxicity, cell-based, THP-1; settings: read-out: Selectivity Index
In short: (§2)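 Cytotoxicity was measured on human MCF-7, HCT116 and THP-1 cells by MTT assay, with paclitaxel as reference. GI50 is the concentration inhibiting 50% of cell growth. The selectivity index is GI50 for the given cell line divided by MIC90 for the given mycobacterial strain and stage.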

[4] = Selectivity index, ratio of GI50 for human MCF7 cells to MIC90 for Mycobacterium tuberculosis H37Ra ATCC 25177 dormant stage; type: toxicity, cell-based; settings: read-out: Selectivity Index
In short: (§3)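 Cytotoxicity was measured on human MCF-7, HCT116 and THP-1 cells by MTT assay, with paclitaxel as reference. The selectivity index is GI50 for the given cell line divided by MIC90 for the given mycobacterial strain and stage.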

[5] = Selectivity index, ratio of GI50 for human MCF7 cells to MIC90 for Mycobacterium bovis BCG ATCC 35743 active stage; type: toxicity, cell-based; settings: read-out: Selectivity Index; in short: as §2
Bacillus subtilis [6] = assay: Growth inhibition of Bacillus subtilis at 30 ug/ml; type: functional; settings: read-out: GI
Pseudomonas aeruginosa [7] = assay: Growth inhibition of Pseudomonas aeruginosa at 30 ug/ml; type: functional; settings: read-out: GI
Staphylococcus aureus [8] = assay: Growth inhibition of Staphylococcus aureus at 10 ug/ml; type: functional; settings: read-out: GI
[9] = Selectivity index, ratio of GI50 for human HCT116 cells to MIC90 for Mycobacterium tuberculosis H37Ra ATCC 25177 active stage; type: toxicity, cell-based, HCT-116; settings: read-out: Selectivity Index; in short: as §2
[10] = Cytotoxicity against human MCF7 cells by MTT assay; type: toxicity, cell-based; settings: for GI50: MCF7 cells; for GI90: mcf7
Pseudomonas aeruginosa [11] = assay: Growth inhibition of Pseudomonas aeruginosa at 3 ug/ml; type: functional; settings: read-out: GI; in short: as §1
[12] = Antitubercular activity against Mycobacterium tuberculosis H37Ra ATCC 25177 dormant stage infected in human THP1 cells measured on day 12 by nitrate reductase assay; type: functional, THP-1; settings: ATCC 25177, 288 h
Bacillus subtilis [13] = assay: Growth inhibition of Bacillus subtilis at 3 ug/ml; type: functional; settings: read-out: GI; in short: as §1
[14] = Antitubercular activity against Mycobacterium bovis BCG ATCC 35743 active stage measured on day 8 by nitrate reductase based two-fold dilution assay; type: functional, Mycobacterium bovis BCG str. ATCC 35743; settings: Mycobacterium tuberculosis variant bovis BCG, ATCC 35743, 192 h
[15] = Selectivity index, ratio of GI50 for human MCF7 cells to MIC90 for Mycobacterium bovis BCG ATCC 35743 dormant stage; type: toxicity, cell-based; settings: read-out: Selectivity Index; in short: as §3
[16] = Selectivity index, ratio of GI50 for human THP1 cells to MIC90 for Mycobacterium tuberculosis H37Ra ATCC 25177 dormant stage; type: toxicity, cell-based, THP-1; settings: read-out: Selectivity Index; in short: as §3
[17] = Selectivity index, ratio of GI50 for human HCT116 cells to MIC90 for Mycobacterium bovis BCG ATCC 35743 dormant stage; type: toxicity, cell-based, HCT-116; settings: read-out: Selectivity Index; in short: as §3
[18] = Cytotoxicity against human HCT116 cells by MTT assay; type: toxicity, cell-based, HCT-116; settings: for GI50: HCT116 cells; for GI90: hct-116
[19] = Selectivity index, ratio of GI50 for human HCT116 cells to MIC90 for Mycobacterium tuberculosis H37Ra ATCC 25177 dormant stage; type: toxicity, cell-based, HCT-116; settings: read-out: Selectivity Index; in short: as §3
[20] = Selectivity index, ratio of GI50 for human THP1 cells to MIC90 for Mycobacterium bovis BCG ATCC 35743 active stage; type: toxicity, cell-based, THP-1; settings: read-out: Selectivity Index; in short: as §2
[21] = Antitubercular activity against Mycobacterium bovis BCG ATCC 35743 dormant stage measured on day 12 by nitrate reductase based two-fold dilution assay; type: functional, Mycobacterium bovis BCG str. ATCC 35743; settings: Mycobacterium tuberculosis variant bovis BCG, ATCC 35743, 288 h
[22] = Cytotoxicity against human THP1 cells by MTT assay; type: toxicity, cell-based, THP-1; settings: for GI50: THP1 cells; for GI90: thp-1
[23] = Antitubercular activity against Mycobacterium tuberculosis H37Ra ATCC 25177 active stage measured on day 8 by XTT reduction menadione based two-fold dilution assay; type: functional; settings: ATCC 25177, 192 h
In short: (§4)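 M. tuberculosis H37Ra ATCC 25177 was exposed to 0.7–100 μg/mL in two-fold steps (0.7, 1.5, 3.1 … 100). Active stage was read after 8 days and dormant stage after 12 days of incubation. Inhibition was read by XTT reduction menadione assay (XRMA), absorbance 470 nm. MIC90 is the concentration giving ≥90% inhibition (µg/mL).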

Escherichia coli [24] = assay: Growth inhibition of Escherichia coli at 10 ug/ml; type: functional; settings: read-out: GI
[25] = Selectivity index, ratio of GI50 for human MCF7 cells to MIC90 for Mycobacterium tuberculosis H37Ra ATCC 25177 active stage; type: toxicity, cell-based; settings: read-out: Selectivity Index; in short: as §2
[26] = Selectivity index, ratio of GI50 for human THP1 cells to MIC90 for Mycobacterium bovis BCG ATCC 35743 dormant stage; type: toxicity, cell-based, THP-1; settings: read-out: Selectivity Index; in short: as §3
Bacillus subtilis [27] = assay: Growth inhibition of Bacillus subtilis at 10 ug/ml; type: functional; settings: read-out: GI
Staphylococcus aureus [28] = assay: Growth inhibition of Staphylococcus aureus at 30 ug/ml; type: functional; settings: read-out: GI
Escherichia coli [29] = assay: Growth inhibition of Escherichia coli at 30 ug/ml; type: functional; settings: read-out: GI
[30] = Antitubercular activity against Mycobacterium tuberculosis H37Ra ATCC 25177 dormant stage measured on day 12 by XTT reduction menadione based two-fold dilution assay; type: functional; settings: ATCC 25177, 288 h; in short: as §4
Escherichia coli [31] = assay: Growth inhibition of Escherichia coli at 3 ug/ml; type: functional; settings: read-out: GI; in short: as §1
[32] = Antitubercular activity against Mycobacterium tuberculosis H37Ra ATCC 25177 active stage infected in human THP1 cells measured on day 8 by nitrate reductase assay; type: functional, THP-1; settings: ATCC 25177, 192 h
[33] = Selectivity index, ratio of GI50 for human HCT116 cells to MIC90 for Mycobacterium bovis BCG ATCC 35743 active stage; type: toxicity, cell-based, HCT-116; settings: read-out: Selectivity Index; in short: as §2

## C/C(=N\Nc1nc(-c2ccc(Br)cc2)cs1)c1sc(C)nc1C
Pseudomonas aeruginosa [1]
  inhibition of growth at 10 µg/mL: 69.5%
Staphylococcus aureus [2]
  inhibition of growth at 3 µg/mL: 31.2%
[3]
  selectivity ratio: 2
[4]
  selectivity ratio: 2
[5]
  selectivity ratio: 9
Bacillus subtilis [6]
  inhibition of growth at 30 µg/mL: 79.5%
Pseudomonas aeruginosa [7]
  inhibition of growth at 30 µg/mL: 82.1%
Staphylococcus aureus [8]
  inhibition of growth at 10 µg/mL: 68.8%
[9]
  selectivity ratio: 2
[10]
  GI50: > 100 µg/mL
  GI90: > 100 µg/mL
Pseudomonas aeruginosa [11]
  inhibition of growth at 3 µg/mL: 30.5%
[12]
  MIC90: 48.8 µg/mL (≈ 120 µM)
Bacillus subtilis [13]
  inhibition of growth at 3 µg/mL: 25.9%
[14]
  IC50: 1.6 µg/mL (≈ 3.93 µM)
  MIC90: 11.4 µg/mL (≈ 28 µM)
[15]
  selectivity ratio: 9
[16]
  selectivity ratio: 2
[17]
  selectivity ratio: 9
[18]
  GI50: > 100 µg/mL
  GI90: > 100 µg/mL
[19]
  selectivity ratio: 2
[20]
  selectivity ratio: 9
[21]
  IC50: 2.51 µg/mL (≈ 6.16 µM)
  MIC90: 10.6 µg/mL (≈ 26 µM)
[22]
  GI50: > 100 µg/mL
  GI90: > 100 µg/mL
[23]
  IC50: 0.15 µg/mL (≈ 0.368 µM)
  MIC90: 44.1 µg/mL (≈ 108 µM)
Escherichia coli [24]
  inhibition of growth at 10 µg/mL: 70.7%
[25]
  selectivity ratio: 2
[26]
  selectivity ratio: 9
Bacillus subtilis [27]
  inhibition of growth at 10 µg/mL: 66.4%
Staphylococcus aureus [28]
  inhibition of growth at 30 µg/mL: 81%
Escherichia coli [29]
  inhibition of growth at 30 µg/mL: 82%
[30]
  IC50: 0.66 µg/mL (≈ 1.62 µM)
  MIC90: 43.7 µg/mL (≈ 107 µM)
Escherichia coli [31]
  inhibition of growth at 3 µg/mL: 35.8%
[32]
  MIC90: 47.9 µg/mL (≈ 118 µM)
[33]
  selectivity ratio: 9

## C/C(=N\Nc1nc(-c2ccc(Cl)cc2)cs1)c1sc(C)nc1C
Pseudomonas aeruginosa [1]
  inhibition of growth at 10 µg/mL: 61.6%
Staphylococcus aureus [2]
  inhibition of growth at 3 µg/mL: 50.9%
[3]
  selectivity ratio: 3
[4]
  selectivity ratio: 1
[5]
  selectivity ratio: 6
Bacillus subtilis [6]
  inhibition of growth at 30 µg/mL: 63.8%
Pseudomonas aeruginosa [7]
  inhibition of growth at 30 µg/mL: 66.9%
Staphylococcus aureus [8]
  inhibition of growth at 10 µg/mL: 61.7%
[9]
  selectivity ratio: 3
[10]
  GI50: > 100 µg/mL
  GI90: > 100 µg/mL
Pseudomonas aeruginosa [11]
  inhibition of growth at 3 µg/mL: 50.9%
[12]
  MIC90: > 100 µg/mL
Bacillus subtilis [13]
  inhibition of growth at 3 µg/mL: 47.1%
[14]
  IC50: 1.95 µg/mL (≈ 5.37 µM)
  MIC90: 16.1 µg/mL (≈ 44.2 µM)
[15]
  selectivity ratio: 6
[16]
  selectivity ratio: 1
[17]
  selectivity ratio: 6
[18]
  GI50: > 100 µg/mL
  GI90: > 100 µg/mL
[19]
  selectivity ratio: 1
[20]
  selectivity ratio: 6
[21]
  IC50: 3.06 µg/mL (≈ 8.43 µM)
  MIC90: 17 µg/mL (≈ 46.7 µM)
[22]
  GI50: > 100 µg/mL
  GI90: > 100 µg/mL
[23]
  IC50: 11.9 µg/mL (≈ 32.8 µM)
  MIC90: > 100 µg/mL
Escherichia coli [24]
  inhibition of growth at 10 µg/mL: 63.9%
[25]
  selectivity ratio: 3
[26]
  selectivity ratio: 6
Bacillus subtilis [27]
  inhibition of growth at 10 µg/mL: 58.9%
Staphylococcus aureus [28]
  inhibition of growth at 30 µg/mL: 66.3%
Escherichia coli [29]
  inhibition of growth at 30 µg/mL: 68.4%
[30]
  IC50: 9.02 µg/mL (≈ 24.9 µM)
  MIC90: > 100 µg/mL
Escherichia coli [31]
  inhibition of growth at 3 µg/mL: 54%
[32]
  MIC90: > 100 µg/mL
[33]
  selectivity ratio: 6
